Data published in ChEMBL document CHEMBL5537124, “Unexpected rearrangement of ivermectin in the synthesis of new derivatives with trypanocidal and antiplasmodial activities” (Eur J Med Chem, 2024).

What was measured:
[1] = Selectivity index, ratio of GI50 for human HL-60 cells to GI50 for Trypanosoma brucei brucei 221a; format: toxicity; details: for selectivity ratio: HL-60 cells versus Trypanosoma brucei brucei 221a, read-out: RatioGI50
Method in brief: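 Ratio of GI50 for HL-60 to GI50 for T. b. brucei, both from the resazurin growth assay.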

[2] = test system: Trypanosoma brucei brucei; assay: Trypanocidal activity against Trypanosoma brucei brucei 221a assessed as parasite growth inhibition measured after 24 hrs by resazurin dye based microplate reader analysis; format: functional
Method in brief: (§1)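 Seeded at 1 × 10^4 mL-1 (T. b. brucei) or 5 × 10^4 mL-1 (HL-60) in Baltz medium with 16.7 % bovine serum and 0.9 % DMSO. Test compounds given as tenfold dilutions from 100 μM to 1 nM. Incubated at 37 °C, 5 % CO2. Resazurin added after 24 h, then a further 48 h. Absorbance read at 570/630 nm. GI50 obtained by linear interpolation; mean ± SD of three independent experiments.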

[3] = test system: Plasmodium berghei; assay: Antiplasmodial activity against luciferase-expressing Plasmodium berghei infected in human Huh-7 cells assessed as reduction in parasitic load pretreated for 1 hr with cells followed by parasite infection and measured 48 hrs post infection by firefly luciferase assay; format: functional, organism-based
Method in brief: (§2)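 Huh7 hepatoma cells in RPMI-1640 with 10 % FCS, seeded at 1 × 10^4 per well and left overnight. Seven compound concentrations, serially diluted from 10 mM DMSO stocks, applied 1 h before infection; DMSO vehicle control. PbGFP-Luciferase sporozoites from An. stephensi salivary glands added 1:1, plates spun 1800 × g for 5 min. Confluency by AlamarBlue at 46 hpi; parasite load by firefly luciferase at 48 hpi. IC50 from nonlinear regression.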

[4] = test system: Huh-7; assay: Cytotoxicity against human Huh-7 cells infected with luciferase-expressing Plasmodium berghei assessed as effect on cell confluency pretreated for 1 hr followed by parasite infection and measured 46 hrs post infection by alamar blue staining based analysis; format: toxicity; details: huh-7, 47 h; method in brief: as §2
[5] = test system: Trypanosoma cruzi; assay: Antitrypanosomal activity against trypomastigote form of Trypanosoma cruzi Dm28c expressing beta-galactosidase using chlorophenol red beta-D-galactopyranoside as enzyme substrate measured after 24 hrs by colorimetric analysis; format: functional, organism-based
[6] = test system: HL-60; assay: Cytotoxicity against human HL-60 cells assessed as cell growth inhibition measured after 24 hrs by resazurin dye based microplate reader analysis; format: toxicity; details: hl-60, 24 h; method in brief: as §1

Compound | selectivity ratio [1] | GI50 [2] [µM] | also measured
CC[C@H](C)[C@H]1O[C@]2(CC[C@@H]1C)C[C@@H]1C[C@@H](C/C=C(\C)[C@H](NC(=O)c3ccc(OC)c(O)c3)[C@@H](C)/C=C/C=C3\CO[C@@H]4[C@H](O)[C@](C)(O)C=C(C(=O)O1)[C@]34O)O2 | 8 | 4.1 | –
CC[C@H](C)[C@H]1O[C@]2(CC[C@@H]1C)C[C@@H]1C[C@@H](C/C=C(\C)[C@@H](O)[C@@H](C)/C=C/C=C3\CO[C@@H]4[C@H](O)[C@](C)(O)C=C(C(=O)O1)[C@]34O)O2 | 2.6 | 12.1 | IC50 ([3]; Plasmodium berghei, Huh-7): 2.85 µM; Activity [4]: Non-Toxic
CCC(=O)N[C@H]1/C(C)=C/C[C@@H]2C[C@@H](C[C@]3(CC[C@H](C)[C@@H]([C@@H](C)CC)O3)O2)OC(=O)C2=C[C@@](C)(O)[C@@H](O)[C@H]3OC/C(=C\C=C\[C@@H]1C)[C@@]23O | 4.3 | 8.1 | –
CC[C@H](C)[C@H]1O[C@]2(CC[C@@H]1C)C[C@@H]1C[C@@H](C/C=C(\C)[C@H](NC(=O)CCl)[C@@H](C)/C=C/C=C3\CO[C@@H]4[C@H](O)[C@](C)(O)C=C(C(=O)O1)[C@]34O)O2 | 67.2 | 0.064 | –
CC[C@H](C)[C@H]1O[C@]2(CC[C@@H]1C)C[C@@H]1C[C@@H](C/C=C(\C)[C@H](NC(=O)c3ccco3)[C@@H](C)/C=C/C=C3\CO[C@@H]4[C@H](O)[C@](C)(O)C=C(C(=O)O1)[C@]34O)O2 | 7 | 4.7 | –
CC[C@H](C)[C@H]1O[C@]2(CC[C@@H]1C)C[C@@H]1C[C@@H](C/C=C(\C)[C@H](NC(=O)c3ccco3)[C@@H](C)/C=C/C=C3\CO[C@@H]4[C@H](O)C(C)=C[C@@H](C(=O)O1)[C@]34O)O2 | 3.1 | 10.2 | –
CCCCCCCCCC(=O)N[C@H]1/C(C)=C/C[C@@H]2C[C@@H](C[C@]3(CC[C@H](C)[C@@H]([C@@H](C)CC)O3)O2)OC(=O)C2=C[C@@](C)(O)[C@@H](O)[C@H]3OC/C(=C\C=C\[C@@H]1C)[C@@]23O | 7.8 | 4.1 | –
CC[C@H](C)[C@H]1O[C@]2(CC[C@@H]1C)C[C@@H]1C[C@@H](C/C=C(\C)[C@H](NC(C)=O)[C@@H](C)/C=C/C=C3\CO[C@@H]4[C@H](O)[C@](C)(O)C=C(C(=O)O1)[C@]34O)O2 | 4.5 | 7.5 | IC50 ([3]; Plasmodium berghei, Huh-7): 0.379 µM; Activity [4]: Non-Toxic
CC[C@H](C)[C@H]1O[C@]2(CC[C@@H]1C)C[C@@H]1C[C@@H](C/C=C(\C)[C@H](NC(=O)COC)[C@@H](C)/C=C/C=C3\CO[C@@H]4[C@H](O)C(C)=C[C@@H](C(=O)O1)[C@]34O)O2 | 2.3 | 14.4 | –
CC[C@H](C)[C@H]1O[C@]2(CC[C@@H]1C)C[C@@H]1C[C@@H](C/C=C(\C)[C@H](NC(=O)c3ccccc3)[C@@H](C)/C=C/C=C3\CO[C@@H]4[C@H](O)[C@](C)(O)C=C(C(=O)O1)[C@]34O)O2 | 7 | 4.3 | –
CCCCCCCCCC(=O)N[C@H]1/C(C)=C/C[C@@H]2C[C@@H](C[C@]3(CC[C@H](C)[C@@H]([C@@H](C)CC)O3)O2)OC(=O)[C@@H]2C=C(C)[C@@H](O)[C@H]3OC/C(=C\C=C\[C@@H]1C)[C@]32O | 3.2 | 9.3 | –
CC[C@H](C)[C@H]1O[C@]2(CC[C@@H]1C)C[C@@H]1C[C@@H](C/C=C(\C)[C@H](NC(=O)COC)[C@@H](C)/C=C/C=C3\CO[C@@H]4[C@H](O)[C@](C)(O)C=C(C(=O)O1)[C@]34O)O2 | 1.8 | 18.2 | –
CC[n+]1c(-c2ccccc2)c2cc(N)ccc2c2ccc(N)cc21 [HOMIDIUM BROMIDE] | 67.4 | 0.086 | –
Cc1ccc(C(=O)Nc2ccc(S(=O)(=O)O)c3cc(S(=O)(=O)O)cc(S(=O)(=O)O)c23)cc1NC(=O)c1cccc(NC(=O)Nc2cccc(C(=O)Nc3cc(C(=O)Nc4ccc(S(=O)(=O)O)c5cc(S(=O)(=O)O)cc(S(=O)(=O)O)c45)ccc3C)c2)c1 [SURAMIN] | > 2780 | 0.036 | –
CCC(=O)N[C@H]1/C(C)=C/C[C@@H]2C[C@@H](C[C@]3(CC[C@H](C)[C@@H]([C@@H](C)CC)O3)O2)OC(=O)[C@@H]2C=C(C)[C@@H](O)[C@H]3OC/C(=C\C=C\[C@@H]1C)[C@]32O | 4.3 | 7.4 | –
IVERMECTIN [listing 1 of 2 here] | – | 14.6 | –
CC[C@H](C)[C@H]1O[C@]2(CC[C@@H]1C)C[C@@H]1C[C@@H](C/C=C(\C)[C@H](NC(=O)C(C)C)[C@@H](C)/C=C/C=C3\CO[C@@H]4[C@H](O)C(C)=C[C@@H](C(=O)O1)[C@]34O)O2 | 3.3 | 10.2 | –
CC[C@H](C)[C@H]1O[C@]2(CC[C@@H]1C)C[C@@H]1C[C@@H](C/C=C(\C)[C@H](NC(=O)C(C)C)[C@@H](C)/C=C/C=C3\CO[C@@H]4[C@H](O)[C@](C)(O)C=C(C(=O)O1)[C@]34O)O2 | 5.1 | 6.6 | –
CC[C@H](C)[C@H]1O[C@]2(CC[C@@H]1C)C[C@@H]1C[C@@H](C/C=C(\C)[C@H](NC(=O)c3ccc(OC)c(O)c3)[C@@H](C)/C=C/C=C3\CO[C@@H]4[C@H](O)C(C)=C[C@@H](C(=O)O1)[C@]34O)O2 | 8.2 | 3.9 | –
CC[C@H](C)[C@H]1O[C@]2(CC[C@@H]1C)C[C@@H]1C[C@@H](C/C=C(\C)[C@H](NC(=O)C34CC5CC(CC(C5)C3)C4)[C@@H](C)/C=C/C=C3\CO[C@@H]4[C@H](O)C(C)=C[C@@H](C(=O)O1)[C@]34O)O2 | 1.6 | 19.1 | –
CC[C@H](C)[C@H]1O[C@]2(CC[C@@H]1C)C[C@@H]1C[C@@H](C/C=C(\C)[C@H](NC(=O)c3ccccc3)[C@@H](C)/C=C/C=C3\CO[C@@H]4[C@H](O)C(C)=C[C@@H](C(=O)O1)[C@]34O)O2 | 3.6 | 8.6 | –
IVERMECTIN [listing 2 of 2 here] | – | – | IC50 ([3]; huh-7): 0.911 µM; RatioGI50 [1]: 2.1; EC50 [5]: 10.4 µM; Activity [4]: Non-Toxic; GI50 [6]: 31.3 µM
CC[C@H](C)[C@H]1O[C@]2(CC[C@@H]1C)C[C@@H]1C[C@@H](C/C=C(\C)[C@H](NC(C)=O)[C@@H](C)/C=C/C=C3\CO[C@@H]4[C@H](O)C(C)=C[C@@H](C(=O)O1)[C@]34O)O2 | 5.8 | 5.5 | IC50 ([3]; Plasmodium berghei, Huh-7): 1.52 µM; Activity [4]: Non-Toxic
CC[C@H](C)[C@H]1O[C@]2(CC[C@@H]1C)C[C@@H]1C[C@@H](C/C=C(\C)[C@@H](O)[C@@H](C)/C=C/C=C3\CO[C@@H]4[C@H](O)C(C)=C[C@@H](C(=O)O1)[C@]34O)O2 [IVM AGLYCONE] | 5.8 | 6.1 | IC50 ([3]; Plasmodium berghei, Huh-7): 5.45 µM; Activity [4]: Non-Toxic
CC[C@H](C)[C@H]1O[C@]2(CC[C@@H]1C)C[C@@H]1C[C@@H](C/C=C(\C)[C@H](NC(=O)C34CC5CC(CC(C5)C3)C4)[C@@H](C)/C=C/C=C3\CO[C@@H]4[C@H](O)[C@](C)(O)C=C(C(=O)O1)[C@]34O)O2 | 10.3 | 3 | –
CC[C@H](C)[C@H]1O[C@]2(CC[C@@H]1C)C[C@@H]1C[C@@H](C/C=C(\C)[C@H](NC(=O)CCl)[C@@H](C)/C=C/C=C3\CO[C@@H]4[C@H](O)C(C)=C[C@@H](C(=O)O1)[C@]34O)O2 | 47.6 | 0.063 | –
CC[C@H](C)[C@H]1O[C@]2(CC[C@@H]1C)C[C@@H]1C[C@@H](C/C=C(\C)[C@H](NC(=O)c3ccc(OC)c(OC)c3)[C@@H](C)/C=C/C=C3\CO[C@@H]4[C@H](O)C(C)=C[C@@H](C(=O)O1)[C@]34O)O2 | 5.6 | 5.8 | –
CC[C@H](C)[C@H]1O[C@]2(CC[C@@H]1C)C[C@@H]1C[C@@H](C/C=C(\C)[C@@H](O[C@H]3C[C@H](OC)[C@@H](O[C@H]4C[C@H](OC)[C@@H](O)[C@H](C)O4)[C@H](C)O3)[C@@H](C)/C=C/C=C3\CO[C@@H]4[C@H](O)[C@](C)(O)C=C(C(=O)O1)[C@]34O)O2 | 1.6 | 20 | IC50 ([3]; Plasmodium berghei, Huh-7): 4.72 µM; Activity [4]: Non-Toxic
CC[C@H](C)[C@H]1O[C@]2(CC[C@@H]1C)C[C@@H]1C[C@@H](C/C=C(\C)[C@H](NC(=O)c3ccc(OC)c(OC)c3)[C@@H](C)/C=C/C=C3\CO[C@@H]4[C@H](O)[C@](C)(O)C=C(C(=O)O1)[C@]34O)O2 | 6.4 | 5 | –
